# Results pooled from the literature.
# Protocols differ between the studies behind these lines.
# Target: D(2) dopamine receptor (DRD2, Homo sapiens, UniProt P14416)
Compound,assay,test system,conditions,endpoint,value
CCC(=NO)C(C)=Cc1ccc(F)c(C)c1,ligand displacement,,10 µM,inhibition,-6.57%
CCc1ccc(N2CCN(CC(O)COc3ccc(C(C)=O)cc3OC)CC2)cc1 (stereo not shown),"enzyme activity, inhibitor",,10 µM,inhibition,11.2%
Cc1cc(NC(=O)c2cccc(S(F)(F)(F)(F)F)c2)cc(-n2ccn3nc(-c4cccnc4)cc23)c1,"ligand displacement, radioligand",,10 µM,inhibition,12.3%
O=C(CN1CCO[C@H](COc2ccccc2)C1)N1CCc2ccccc21,"ligand displacement, radioligand",,10 µM,inhibition,13.6%
CCOc1cc(N2C3COCC2CN(C(=O)[C@H]2C[C@H](O)CN2c2ccc(Cl)cc2)C3)ccc1Cl,cell-free assay,,10 µM,inhibition,7.26%
COc1ccc2c(c1)CN(CCCN1CCN(c3ccccc3OC)CC1)C2=O,"ligand displacement, radioligand",,10 µM,inhibition,82.1%
O=C(c1ccccc1Cl)N1CCN(CCNc2cc(=O)oc3ccccc23)CC1,"enzyme activity, inhibitor",,10 µM,inhibition,31.2%
O=C(NCc1ncc(C(F)(F)F)cc1Cl)c1ccc2c(c1)C1(CCS(=O)(=O)CC1)[C@@H](C1CC1)N2S(=O)(=O)c1ccc(F)cc1,ligand displacement,,10 µM,inhibition,-8.4%
Cc1[nH]n(-c2ccc([N+](=O)[O-])cc2)c(=O)c1C=NCCN1CCN(C(=O)c2cccc(F)c2)CC1,"enzyme activity, inhibitor",,10 µM,inhibition,20.6%
O=C(CCCN1CCC(O)(c2ccc(Br)cc2)CC1)c1ccc(F)cc1,binding,,,kon,2.67e+06 M⁻¹ s⁻¹
COc1ccccc1N1CCN(CCCCN2CCc3ccccc3C2=O)CC1,"ligand displacement, radioligand",,10 µM,inhibition,97.5%
FC(F)(F)c1cccc(-c2ccc(CNCCCN3CCOCC3)o2)c1,"enzyme activity, inhibitor",,10 µM,inhibition,48.3%
CNc1nc2cc(OCCCCN3CCN(c4cccc5ccc(C)nc45)CC3)ccc2s1,"β-arrestin recruitment, agonist",HTLA,,Emax,< 20%
O=C(CN1CCO[C@H](COc2cccnc2)C1)N1CCc2ccccc21,"ligand displacement, radioligand",,10 µM,inhibition,9.9%
COc1ccc(N2CCN(CC(O)COc3ccc(C(C)=O)cc3OC)CC2)cc1 (stereo not shown),"enzyme activity, inhibitor",,10 µM,inhibition,27.4%
CC(=O)C1=C(C)N(c2cccc(C(F)(F)F)c2)C(=O)N[C@H]1c1ccc(C#N)nc1,ligand displacement,,10 µM,inhibition,-1.53%
Cc1ccc(OC[C@@H]2CN(CCN3CCc4ccccc43)CCO2)cn1,"ligand displacement, radioligand",,10 µM,inhibition,18.8%
NS(=O)(=O)c1ccc(CCNCc2ccc(OCc3cccs3)cc2)cc1,"enzyme activity, inhibitor",,10 µM,inhibition,23.9%
O=C(O)[C@H]1[C@H](Cn2nnc3ccccc3c2=O)CC[C@@H]1C(=O)c1ccc(OCCC2CCOCC2)cc1,ligand displacement,,10 µM,inhibition,30.3%
COc1cccc(OC[C@@H]2CN(CCN3CCc4ccccc43)CCO2)c1,"ligand displacement, radioligand",,10 µM,inhibition,36.5%
CS(=O)(=O)c1cc(C2(NC(=O)c3cncc4c3cnn4-c3ccc(F)cc3)CC2)ccn1,cell-free assay,,10 µM,inhibition,6.62%
c1cncc(OC[C@@H]2CN(CCN3CCc4ccccc43)CCO2)c1,"ligand displacement, radioligand",,10 µM,inhibition,20.9%
O=C(NCCN1CCN(C(=O)c2ccccc2)CC1)C(=O)Nc1ccccc1,"enzyme activity, inhibitor",,10 µM,inhibition,6.4%
Clc1cncc(OC[C@@H]2CN(CCN3CCc4ccccc43)CCO2)c1,"ligand displacement, radioligand",,10 µM,inhibition,60%
Cc1nc2cc(OCCCCN3CCN(c4cccc5c4OCCO5)CC3)ccc2s1,"β-arrestin recruitment, agonist",HTLA,,Emax,35%
